Data published in ChEMBL document CHEMBL4396885, “Thioether-based 2-aminobenzamide derivatives: Novel HDAC inhibitors with potent in vitro and in vivo antitumor activity” (Eur J Med Chem, 2019).

Experiments:
[1] = test system: A549; test: Cell cycle arrest in human A549 cells assessed as accumulation of cells at S phase at 0.5 uM after 48 hrs by propidium iodide staining-based flow cytometry (reference value: 12.83%); assay type: functional
[2] = test system: A-375; test: Antiproliferative activity against human A375 cells assessed as growth inhibition at 8 uM after 72 hrs by CCK-8 assay relative to control; assay type: functional; settings: A-375, 72 h, read-out: GI
[3] = test system: HeLa; test: Antiproliferative activity against human HeLa cells assessed as growth inhibition at 2 uM after 72 hrs by CCK-8 assay relative to control; assay type: functional; settings: read-out: GI
[4] = test system: A549; test: Induction of apoptosis in human A549 cells assessed as late apoptotic cells at 1 uM after 48 hrs by Annexin V-FITC/propidium iodide staining based flow cytometry (reference value: 0.637%); assay type: functional
Method in brief: (§1)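 A549 seeded 4×10⁶ cells/well, dosed after 12 h with compound at various concentrations, harvested after 48 h. Resuspended in annexin-binding buffer, stained with Annexin V-FITC and propidium iodide for 15 min in the dark, analysed by flow cytometry; means of three separate experiments.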

[5] = test system: A549; test: Induction of apoptosis in human A549 cells assessed as necrotic cells at 1 uM after 48 hrs by Annexin V-FITC/propidium iodide staining based flow cytometry (reference value: 0.135%); assay type: functional; method in brief: as §1
[6] = test system: A549; test: Cell cycle arrest in human A549 cells assessed as accumulation of cells at G2/M phase at 2 uM after 48 hrs by propidium iodide staining-based flow cytometry (reference value: 13.62%); assay type: functional
[7] = test system: A549; test: Antiproliferative activity against human A549 cells assessed as decrease in cell viability after 72 hrs by CCK-8 assay; assay type: functional, cell-based; settings: A549, 72 h
Method in brief: (§2)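 Cells grown to 70–85% confluence (A375, A549, HCT116 in RPMI1640; HeLa, SMMC7721 in DMEM; 10% FBS, 37 °C, 5% CO2), seeded 4000/well, dosed after 12 h across a concentration range, incubated 72 h, then CCK-8 for 1 h; absorbance at 450 nm. IC50 as mean ± SD of three separate experiments.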

[8] = test system: A549; test: Cell cycle arrest in human A549 cells assessed as accumulation of cells at G0/G1 phase at 1 uM after 48 hrs by propidium iodide staining-based flow cytometry (reference value: 73.35%); assay type: functional
[9] = test system: A549; test: Induction of apoptosis in human A549 cells assessed as viable cells at 1 uM after 48 hrs by Annexin V-FITC/propidium iodide staining based flow cytometry (reference value: 98%); assay type: functional; settings: A549, 48 h, read-out: Activity; method in brief: as §1
[10] = test system: HeLa; test: Antiproliferative activity against human HeLa cells assessed as decrease in cell viability after 72 hrs by CCK-8 assay; assay type: functional, cell-based; method in brief: as §2
[11] = test system: A549; test: Cell cycle arrest in human A549 cells assessed as accumulation of cells at S phase at 2 uM after 48 hrs by propidium iodide staining-based flow cytometry (reference value: 12.83%); assay type: functional
[12] = test system: A549; test: Induction of apoptosis in human A549 cells assessed as early apoptotic cells at 2 uM after 48 hrs by Annexin V-FITC/propidium iodide staining based flow cytometry (reference value: 1.19%); assay type: functional; method in brief: as §1
[13] = test system: A-375; test: Antiproliferative activity against human A375 cells assessed as decrease in cell viability after 72 hrs by CCK-8 assay; assay type: functional, cell-based; settings: A-375, 72 h; method in brief: as §2
[14] = test system: A549; test: Induction of apoptosis in human A549 cells assessed as viable cells at 0.5 uM after 48 hrs by Annexin V-FITC/propidium iodide staining based flow cytometry (reference value: 98%); assay type: functional; settings: A549, 48 h, read-out: Activity; method in brief: as §1
[15] = test system: A549; test: Induction of apoptosis in human A549 cells assessed as late apoptotic cells at 2 uM after 48 hrs by Annexin V-FITC/propidium iodide staining based flow cytometry (reference value: 0.637%); assay type: functional; method in brief: as §1
[16] = test system: A549; test: Induction of apoptosis in human A549 cells assessed as viable cells at 2 uM after 48 hrs by Annexin V-FITC/propidium iodide staining based flow cytometry (reference value: 98%); assay type: functional; settings: A549, 48 h, read-out: Activity; method in brief: as §1
[17] = test system: A549; test: Cell cycle arrest in human A549 cells assessed as accumulation of cells at G0/G1 phase at 0.5 uM after 48 hrs by propidium iodide staining-based flow cytometry (reference value: 73.35%); assay type: functional
[18] = test system: A549; test: Induction of apoptosis in human A549 cells assessed as necrotic cells at 0.5 uM after 48 hrs by Annexin V-FITC/propidium iodide staining based flow cytometry (reference value: 0.135%); assay type: functional; method in brief: as §1
[19] = test system: A549; test: Antiproliferative activity against human A549 cells assessed as growth inhibition at 8 uM after 72 hrs by CCK-8 assay relative to control; assay type: functional; settings: A549, 72 h, read-out: GI
[20] = test system: A549; test: Cell cycle arrest in human A549 cells assessed as accumulation of cells at G2/M phase at 1 uM after 48 hrs by propidium iodide staining-based flow cytometry (reference value: 13.62%); assay type: functional
[21] = test system: A549; test: Cell cycle arrest in human A549 cells assessed as accumulation of cells at S phase at 1 uM after 48 hrs by propidium iodide staining-based flow cytometry (reference value: 12.83%); assay type: functional
[22] = test system: SMMC-7721; test: Antiproliferative activity against human SMMC7721 cells assessed as growth inhibition at 2 uM after 72 hrs by CCK-8 assay relative to control; assay type: functional; settings: SMMC-7721, 72 h, read-out: GI
[23] = test system: A549; test: Cell cycle arrest in human A549 cells assessed as accumulation of cells at G0/G1 phase at 2 uM after 48 hrs by propidium iodide staining-based flow cytometry (reference value: 73.35%); assay type: functional
[24] = test system: HeLa; test: Antiproliferative activity against human HeLa cells assessed as growth inhibition at 8 uM after 72 hrs by CCK-8 assay relative to control; assay type: functional; settings: read-out: GI
[25] = test system: SMMC-7721; test: Antiproliferative activity against human SMMC7721 cells assessed as growth inhibition at 8 uM after 72 hrs by CCK-8 assay relative to control; assay type: functional; settings: SMMC-7721, 72 h, read-out: GI
[26] = test system: A549; test: Induction of apoptosis in human A549 cells assessed as late apoptotic cells at 0.5 uM after 48 hrs by Annexin V-FITC/propidium iodide staining based flow cytometry (reference value: 0.637%); assay type: functional; method in brief: as §1
[27] = test system: A549; test: Induction of apoptosis in human A549 cells assessed as early apoptotic cells at 1 uM after 48 hrs by Annexin V-FITC/propidium iodide staining based flow cytometry (reference value: 1.19%); assay type: functional; method in brief: as §1
[28] = test system: SMMC-7721; test: Antiproliferative activity against human SMMC7721 cells assessed as decrease in cell viability after 72 hrs by CCK-8 assay; assay type: functional, cell-based; settings: SMMC-7721, 72 h; method in brief: as §2
[29] = test system: A549; test: Induction of apoptosis in human A549 cells assessed as necrotic cells at 2 uM after 48 hrs by Annexin V-FITC/propidium iodide staining based flow cytometry (reference value: 0.135%); assay type: functional; method in brief: as §1
[30] = test system: A-375; test: Antiproliferative activity against human A375 cells assessed as growth inhibition at 2 uM after 72 hrs by CCK-8 assay relative to control; assay type: functional; settings: A-375, 72 h, read-out: GI
[31] = test system: A549; test: Induction of apoptosis in human A549 cells assessed as early apoptotic cells at 0.5 uM after 48 hrs by Annexin V-FITC/propidium iodide staining based flow cytometry (reference value: 1.19%); assay type: functional; method in brief: as §1
[32] = test system: A549; test: Antiproliferative activity against human A549 cells assessed as growth inhibition at 2 uM after 72 hrs by CCK-8 assay relative to control; assay type: functional; settings: A549, 72 h, read-out: GI
[33] = test system: HCT-116; test: Antiproliferative activity against human HCT116 cells assessed as growth inhibition at 8 uM after 72 hrs by CCK-8 assay relative to control; assay type: functional; settings: HCT-116, 72 h, read-out: GI
[34] = test system: HCT-116; test: Antiproliferative activity against human HCT116 cells assessed as decrease in cell viability after 72 hrs by CCK-8 assay; assay type: functional, cell-based; settings: HCT-116, 72 h; method in brief: as §2
[35] = test system: HCT-116; test: Antiproliferative activity against human HCT116 cells assessed as growth inhibition at 2 uM after 72 hrs by CCK-8 assay relative to control; assay type: functional; settings: HCT-116, 72 h, read-out: GI
[36] = test system: A549; test: Cell cycle arrest in human A549 cells assessed as accumulation of cells at G2/M phase at 0.5 uM after 48 hrs by propidium iodide staining-based flow cytometry (reference value: 13.62%); assay type: functional

Compound `Nc1ccc(F)cc1NC(=O)c1ccc(CNC(=O)/C=C/c2cccnc2)cc1` has an Activity [1] of 6.97%, an inhibition of growth at 8 µM [2] of 71.7% and an inhibition of growth at 2 µM [3] of 20.6%. The Activity [4] was 5.25%, the Activity [5] was 4.71% and the Activity [6] was 15.04%. The IC50 [7] was 6.81 µM, the Activity [8] was 74.07% and the viability at 1 µM [9] was 89%. The IC50 [10] was 3.42 µM, the Activity [11] was 9.43% and the Activity [12] was 3.97%. It also gave an IC50 [13] of 4.77 µM, a viability at 0.5 µM [14] of 96.5% and an Activity [15] of 4.14%. The viability at 2 µM [16] was 91%, the Activity [17] was 75.24% and the Activity [18] was 0.455%. It also gave an inhibition of growth at 8 µM [19] of 85.6%, an Activity [20] of 18.67% and an Activity [21] of 7.26%. The inhibition of growth at 2 µM [22] was 56.5%, the Activity [23] was 75.53% and the inhibition of growth at 8 µM [24] was 34.2%. The inhibition of growth at 8 µM [25] was 71.7%, the Activity [26] was 0.898% and the Activity [27] was 1.01%. The IC50 [28] was 8.63 µM, the Activity [29] was 0.881% and the inhibition of growth at 2 µM [30] was 56.5%. For the same compound, the Activity [31] was 2.17%, the inhibition of growth at 2 µM [32] was 21.9% and the inhibition of growth at 8 µM [33] was 87.4%. It also gave an IC50 [34] of 1.57 µM, an inhibition of growth at 2 µM [35] of 61.1% and an Activity [36] of 17.79%.
